Source: PubChem BioAssay
HSF1 inhib: HSF1 inhibition | NIH3T3-HGL HSE-luciferase, MG132-induced, luminescence 8 h; hits give low values | activity change, negative = inhibition, % at 7.5 µM (by protocol) | 0.77% of 300,000 active;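 active means more than half of replicate wells show activity change below -50%, luminescence cut by over half; inconclusive means some wells, but at most half, below -50%; inactive means no replicate well below -50%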;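 further: luciferase reports HSF-1 transcriptional activity via heat shock element; 0% = median of DMSO wells and -100% = zero luminescence signal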
STAT3 activator: increases IL-6 driven STAT3 reporter signal; U3A cells, IL-6 STAT3-luciferase reporter, luminescence; 100% = signal with IL-6 EC80 alone; activation (% of control), % at 5.6 µM; 0.91% of 190,000 active;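 active means activation above the screen-wide mean of compound activation plus 3 SD, cut at about 130% in these data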;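 further: 0% = background luminescence of wells with medium and substrate only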
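Test system: STAT3-luciferase reporter U3A cells; Detection: reporter luminescence signal; Times: 1 h compound pre-exposure, 6 h IL-6 stimulation, 37 °C; Benchmarks: IL-6-only high control; Also added: IL-6 stimulus at 33 ng/mL final.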
PolyA inh: blocks polyadenylation in yeast reporter cells. 0.02% of 300,000 active. activity score, % at 12 µM. S. cerevisiae SKY197-pL101 polyadenylation reporter, beta-gal luminescence; efflux-impaired pdr1/pdr3 knockout yeast; score 100 = 6 SD above DMSO;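 active means lowest replicate activity score at least 50, where 100 means six control SD above control mean; inconclusive means lowest score under 50 but half or more replicates reach 50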;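 further: yeast exposed to compound for 9 h at 30 °C; higher score means more reporter readthrough which indicates perturbed polyadenylation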
Hsp70 act: switches on Hsp70 transcription | 0.04% of 200,000 active | activation, % at 10 µM | HeLa Hsp70 promoter luciferase reporter, luminescence; scaled: vehicle 0, proteasome-inhibitor control 100%;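 active means activation above the mean across all tested compounds plus 3 SD, cutoff set per campaign, cut at about 5.5% in these data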;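 further: 100% = MG132 at 30 µM as the positive control and 0% = DMSO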
AHR activator: human AHR activation. 2.5% of 320,000 active. activation, % at 5 µM. AHR-responsive luciferase reporter cells, luminescence. P35869; in the data active means activation above about 47%;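 further: 0% = vehicle wells and 100% = reference agonist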
PERK inh: blocks human PERK kinase. CHO PERK-DD fusion, SEAP luminescence translation reporter. inhibition, % at 5.6 µM. 0.17% of 220,000 active;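 active means inhibition above the mean inhibition of all tested compounds plus 3 SD, set separately per screening campaign, cut at about 2.9% in these data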;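 further: PERK kinase domain activated by AP20187 dimerizer at 100 nM; 0% = DMSO with dimerizer and 100% = rapamycin at 8.4 µM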
Target sequence (Q9NZJ5 whole entry, looked up, the tested form may be a part): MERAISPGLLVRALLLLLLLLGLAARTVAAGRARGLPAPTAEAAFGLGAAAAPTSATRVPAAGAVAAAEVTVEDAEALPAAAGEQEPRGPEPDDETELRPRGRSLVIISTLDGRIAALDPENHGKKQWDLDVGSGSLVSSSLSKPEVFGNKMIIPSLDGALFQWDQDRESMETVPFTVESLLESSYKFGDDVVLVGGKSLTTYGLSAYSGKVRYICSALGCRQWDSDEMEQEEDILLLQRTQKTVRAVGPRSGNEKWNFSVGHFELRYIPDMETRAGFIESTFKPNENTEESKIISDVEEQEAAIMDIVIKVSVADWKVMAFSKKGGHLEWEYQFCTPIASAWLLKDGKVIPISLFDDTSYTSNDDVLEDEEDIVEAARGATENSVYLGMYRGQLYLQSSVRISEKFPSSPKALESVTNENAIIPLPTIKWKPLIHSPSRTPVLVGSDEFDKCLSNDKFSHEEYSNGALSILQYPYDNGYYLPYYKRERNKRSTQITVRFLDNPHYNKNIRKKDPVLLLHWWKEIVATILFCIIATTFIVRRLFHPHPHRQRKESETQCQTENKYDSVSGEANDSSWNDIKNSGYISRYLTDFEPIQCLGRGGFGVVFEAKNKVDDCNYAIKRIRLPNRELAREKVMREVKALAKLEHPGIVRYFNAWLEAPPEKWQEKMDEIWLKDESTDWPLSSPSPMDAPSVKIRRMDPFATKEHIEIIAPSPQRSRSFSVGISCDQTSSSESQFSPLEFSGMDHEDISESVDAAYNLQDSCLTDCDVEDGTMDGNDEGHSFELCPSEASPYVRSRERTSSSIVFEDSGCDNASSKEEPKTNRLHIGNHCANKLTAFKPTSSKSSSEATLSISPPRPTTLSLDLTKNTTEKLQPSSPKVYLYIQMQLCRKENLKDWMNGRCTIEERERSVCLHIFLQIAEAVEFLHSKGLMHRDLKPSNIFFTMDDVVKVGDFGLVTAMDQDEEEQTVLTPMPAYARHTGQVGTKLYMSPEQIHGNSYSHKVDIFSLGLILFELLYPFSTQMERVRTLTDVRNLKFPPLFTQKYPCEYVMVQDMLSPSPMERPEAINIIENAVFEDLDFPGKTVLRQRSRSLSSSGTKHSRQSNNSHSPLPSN
Active calls of the source: *. This is a sample that favours compounds with a hit; in the whole collection about 3.6% have one here.

Screening COc1cc(OC)cc(-c2cc3ncccc3cn2)c1 returned AHR activator 22.
For O=C(c1ccc(Cl)cc1)N1CCN(c2ccc(F)cc2)CC1 the results were HSF1 inhib 9, STAT3 activator 89, PolyA inh -2, Hsp70 act -1, AHR activator 58* and PERK inh 0.
COc1ccc(C(=O)Nn2c(SCC(=O)NC3CCCCC3)nc3ccccc3c2=O)cc1 was read as HSF1 inhib -64*, STAT3 activator 61, PolyA inh -3, Hsp70 act 0, AHR activator 2 and PERK inh 0.
`Cc1cccc(N2CCN(C(=O)NC(C)c3ccc(F)c(F)c3)CC2)c1C` (configuration not stated) gave HSF1 inhib -4, PolyA inh -51 and AHR activator -4.
CCOC(=O)c1c(NC(=O)Nc2ccccc2)sc(C)c1C was read as HSF1 inhib -6, STAT3 activator 92, PolyA inh -5, Hsp70 act 0, AHR activator 49* and PERK inh 0.
Screening O=C1CN(C(=O)CN2CCCC2)C(c2ccccc2)c2cc(Br)ccc2N1 (configuration not stated) returned HSF1 inhib 11, STAT3 activator 117, PolyA inh 13, Hsp70 act 0, AHR activator 30 and PERK inh 0.
O=C(Nc1ccc2c(c1)OCO2)c1cccc(S(=O)(=O)N2CCCC2)c1 was read as HSF1 inhib 9, STAT3 activator 99, PolyA inh -3, Hsp70 act 0, AHR activator 107* and PERK inh 0.
COc1ccccc1CNS(=O)(=O)c1cc2c3c(c1)C(C)C(=O)N3CCC2 (configuration not stated) was read as HSF1 inhib -8, PolyA inh -9 and AHR activator 3.
`CCOc1ccccc1CNC(=O)c1ccc2nc(N3CCOCC3)sc2c1` gave HSF1 inhib 1, PolyA inh 13 and AHR activator 6.
`COc1ccc(C(=O)c2c[nH]cc2-c2ccccc2)cc1` gave HSF1 inhib -57*, STAT3 activator 103, PolyA inh -19, Hsp70 act 0, AHR activator 1 and PERK inh 1.
CSCCC(NC(=O)COc1ccccc1)C(=O)NCc1cccs1 (configuration not stated) was read as HSF1 inhib 1, PolyA inh 1 and AHR activator 3.
Screening Nc1c(Cl)cc(C2=NCCn3c2c2ccc([N+](=O)[O-])cc2[n+]3[O-])cc1Cl returned HSF1 inhib 6, PolyA inh -13 and AHR activator 73*.
Screening COc1ccc(OCC(O)CNCCOc2ccccc2OC)c(C(C)(C)C)c1 (configuration not stated) returned HSF1 inhib -3, PolyA inh -10 and AHR activator -2.
`O=C(Nc1nc(-c2cccs2)cs1)c1ccc([N+](=O)[O-])o1` gave AHR activator 28.
Screening Fc1ccccc1-c1csc(=Nc2cccnc2)n1CCCn1ccnc1 returned HSF1 inhib -18, STAT3 activator 100, PolyA inh -12, Hsp70 act 1, AHR activator 70* and PERK inh -1.
`CN1C(=O)C2(Oc3ccccc3C3CC(c4ccccc4)=NN32)c2ccccc21` (configuration not stated) gave HSF1 inhib 47, STAT3 activator 120, PolyA inh -10, Hsp70 act 0, AHR activator 54* and PERK inh 0.
`COC(=O)C1=C(NC(=O)c2ccccc2[N+](=O)[O-])CCS1` gave HSF1 inhib -1, STAT3 activator 98, PolyA inh -8, Hsp70 act 0, AHR activator 3 and PERK inh 0.
For O=C(CCNC(=O)c1ccccc1)OCC(=O)c1ccccc1 the results were HSF1 inhib 5, STAT3 activator 96, PolyA inh inconclusive, Hsp70 act 0, AHR activator -1 and PERK inh 0.
CCN1C(=O)c2ccccc2S(=O)c2ccc(C(=O)N3CCCC3)cc21 (configuration not stated) was read as HSF1 inhib -85*, STAT3 activator 100, PolyA inh 0, Hsp70 act 0, AHR activator 1 and PERK inh 1.
